# Test results reported in paper PMC4338372 (FEBS Open Bio, 2015).
# Experiments:
# SH3Hck = assay: Solid-phase enzyme immunoassay; type: binding; conditions: preliminary solid-phase enzyme immunoassay; data not shown
# CLIP-SH3Hck = assay: FRET of SNAP-ELMO1 constructs and CLIP-SH3Hck in HEK293T cells by flow cytometry; type: cell-based; conditions: HEK293T co-transfected with CLIP-SH3Hck; control CLIP-SH3Hck alone
# [1] = biological target: SH3 domain of Hck (SH3Hck) (Homo sapiens, UniProt P08631); assay: Pull-down of 6His-ELMO1 constructs on immobilized GST-SH3Hck; type: binding; conditions: bacterially expressed 6His-ELMO1; 1 h at 4 °C; anti-polyHistidine western blot
# Sequence of SH3 domain of Hck (SH3Hck) (P08631 77-141): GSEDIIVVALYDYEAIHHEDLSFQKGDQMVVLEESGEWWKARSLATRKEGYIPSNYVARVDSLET
# In short: (§1)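 GST-tagged SH3 domains (Hck residues 77–141; human DOCK180 residues 9–69) and 6His-ELMO1 (wild type 1–727, 532–727 and 532–707) were made in E. coli BL21(DE3) (1 mM IPTG, LB, 3 h, 37 °C). ELMO1 was purified by Ni–NTA and gel filtration, GST fusions on glutathione resin. ELMO1 was incubated with resin-bound SH3 (1 mg/ml) for 1 h at 4 °C in pH 7.5 Hepes buffer. Beads were washed three times, eluted denaturing, and analysed by SDS–PAGE and anti-His immunoblot.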
# [2] = system: SH3 domain of DOCK180 (SH3DOCK); assay: Pull-down of 6His-ELMO1 constructs on immobilized GST-SH3DOCK; type: binding, human; conditions: bacterially expressed 6His-ELMO1; 1 h at 4 °C; anti-polyHistidine western blot
# In short: as §1
dissociation rate of SH3Hck (SH3Hck),pull-down by immobilized GST-SH3Hck [1],Molecule,median FRET intensity compared to control cells (CLIP-SH3Hck),pull-down by immobilized GST-SH3DOCK [2]
ten-micromolar range,specifically pulled-down,"ELMO532–727: C-terminal domain of ELMO1 with the polyproline motif (protein, left off: 6His (TEV cleavable), end not stated, kept) PILELKEKIQPEILELIKQQRLNRLVEGTCFRKLNARRRQDKFWYCRLSPNHKVLHYGDLEESPQGEVPHDSLQDKLPVADIKAVVTGKDCPHMKEKGALKQNKEVLELAFSILYDSNCQLNFIAPDKHEYCIWTDGLNALLGKDMMSDLTRNDLDTLLSMEIKLRLLDLENIQIPDAPPPIPKEPSNYDFVYDCN",significantly higher median FRET intensity compared to control cells,efficiently pulled-down
,successfully pulled-down,"ELMO1–727: wild type (murine) ELMO1 protein (protein, left off: 6His (TEV cleavable), end not stated, kept) MPPPSDIVKVAIEWPGAYPKLMEIDQKKPLSAIIKEVCDGWSLANHEYFALQHADSSNFYITEKNRNEIKNGTILRLTTSPAQNAQQLHERIQSSSMDAKLEALKDLASLSRDVTFAQEFINLDGISLLTQMVESGTERYQKLQKIMKPCFGDMLSFTLTAFVELMDHGIVSWDTFSVAFIKKIASFVNKSAIDISILQRSLAILESMVLNSHDLYQKVAQEITIGQLIPHLQGTDQEIQTYTIAVINALFLKAPDERRQEMANILAQKQLRYIILTHVIRAQRAINNEMAHQLYVLQVLTFNLLEDRMMTKMDPQDQAQRDIIFELRRIAFDAESEPNNSSGSMEKRKSMYTRDYKKLGFINHVNPAMDFTQTPPGMLALDNMLYFAKHHQDAYIRIVLENSSREDKHECPFGRSSIELTKMLCEILKVGELPSETCNDFHPMFFTHDRSFEEFFCICIQLLNKTWKEMRATSEDFNKVMQVVKEQVMRALTTKPSSLDQFKSKLQNLSYTEILKIRQSERMNQEDFQSRPILELKEKIQPEILELIKQQRLNRLVEGTCFRKLNARRRQDKFWYCRLSPNHKVLHYGDLEESPQGEVPHDSLQDKLPVADIKAVVTGKDCPHMKEKGALKQNKEVLELAFSILYDSNCQLNFIAPDKHEYCIWTDGLNALLGKDMMSDLTRNDLDTLLSMEIKLRLLDLENIQIPDAPPPIPKEPSNYDFVYDCN",,successfully pulled-down
,,"ELMO532–707: C-terminal domain of ELMO1 without the polyproline motif (protein, left off: 6His (TEV cleavable), end not stated, kept) PILELKEKIQPEILELIKQQRLNRLVEGTCFRKLNARRRQDKFWYCRLSPNHKVLHYGDLEESPQGEVPHDSLQDKLPVADIKAVVTGKDCPHMKEKGALKQNKEVLELAFSILYDSNCQLNFIAPDKHEYCIWTDGLNALLGKDMMSDLTRNDLDTLLSMEIKLRLLDLENIQIP",,efficiently pulled-down
